From ChEMBL document CHEMBL2169771, “Mechanistic aspects of the photodynamic inactivation of Candida albicans induced by cationic porphyrin derivatives” (Eur J Med Chem, 2012)
Calls of active or inactive are those of the source. The rule behind the calls is not given here.

Assays:
Candida albicans [1] = assay: Antifungal activity against 10^7 CFU/mL Candida albicans PC31 assessed as cell survival at 5 uM preincubated for 30 mins in dark followed by irradiation measured after 30 mins; format: functional
Procedure, shortened: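 C. albicans PC31 grown overnight in Sabouraud broth at 37 °C to stationary phase, then resuspended in 10 mM PBS pH 7.0 at ~10^7 CFU/mL. Incubated with 5 µM porphyrin for 30 min in the dark at 37 °C. Irradiated 30 min with visible light from a 150 W lamp, water-filtered (fluence 162 J/cm²). CFU counted on Sabouraud agar after ~48 h at 37 °C, plated in triplicate. Three separate experiments, mean ± SD.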

Nucleic Acid [2] = assay: Binding affinity to calf thymus DNA by spectrophotometric analysis; format: nucleic-acid assay; settings: Bos taurus
Procedure, shortened: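 Absorbance titration: concentrated calf thymus DNA stock was added to ~2 µM porphyrin in PBS. Apparent KDNA was calculated from the Soret-maximum absorbance change, assuming 1:1 stoichiometry and DNA in large excess, via a double-reciprocal fit (1/ΔA vs 1/[DNA]). Three separate experiments, mean ± SD.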

Nucleic Acid [3] = assay: Binding affinity to calf thymus DNA assessed as DNA cleavage at 20 uM after 1 hr irradiation by agarose gel electrophoresis; format: nucleic-acid assay; settings: Bos taurus
Procedure, shortened: (§1)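 Calf thymus DNA (1.3 × 10^-4 M, base pairs) was mixed with 20 µM sensitizer in TE buffer (10 mM Tris-HCl, 1 mM EDTA, pH 7.6). Mixtures were irradiated in open tubes with visible light (90 mW/cm²) at room temperature for 1–5 h; dark controls were included. Samples were run on 1% agarose in TBE at 2.9 V/cm for 2 h.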

Candida albicans [4] = assay: Photocytotoxicity against Candida albicans PC31 assessed as change in cell morphology at 5 to 10 uM preincubated for 30 mins in dark followed by irradiation measured after 30 mins by transmission electron microscopy; format: functional, organism-based
Procedure, shortened: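 PC31 suspensions (~10^7 CFU/mL) were given 5 or 10 µM sensitizer for 30 min in the dark at 37 °C, then irradiated 30 min with visible light (162 J/cm²). Cells were fixed in 4% formaldehyde/2% glutaraldehyde in 0.1 M cacodylate for 2 h, then post-fixed in 1% OsO4. They were acetone-dehydrated, Araldite-embedded, cut at 80–100 nm, stained with uranyl acetate and lead citrate, and imaged by TEM.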

Nucleic Acid [5] = assay: Binding affinity to calf thymus DNA assessed as DNA cleavage at 20 uM after 5 hrs irradiation by agarose gel electrophoresis; format: nucleic-acid assay; settings: Bos taurus; procedure, shortened: as §1
Candida albicans [6] = assay: Antifungal activity against 10^7 CFU/mL Candida albicans PC31 preincubated for 30 mins in dark followed by irradiation measured after 30 mins; format: functional, organism-based; settings: PC31, light or radiation study
Procedure, shortened: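 IC50 was derived from PBS suspensions of PC31 (~10^7 CFU/mL) treated with 0.1–10 µM porphyrin for 30 min in the dark at 37 °C. Cells were then irradiated for 30 min with water-filtered visible light from a 150 W lamp. Survival was counted as CFU on Sabouraud agar after ~48 h at 37 °C.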

Candida albicans [7] = assay: Photocytotoxicity against Candida albicans PC31 assessed as release of intracellular DNA and protein at 5 uM preincubated for 30 mins in dark followed by irradiation measured after 30 mins by UV-vis spectroscopic analysis; format: functional, organism-based
Procedure, shortened: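 PC31 cells (~10^7 CFU/mL in 2 mL PBS) were incubated with 5 µM porphyrin for 30 min in the dark, then irradiated 30 min with visible light (162 J/cm²). After centrifugation at 13,000 rpm for 5 min, supernatants were scanned by UV–visible spectroscopy, with absorbance at 260 nm taken as the release read-out. Freeze–thaw lysis in liquid nitrogen gave the positive control.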

Nucleic Acid [8] = assay: Binding affinity to calf thymus DNA assessed as DNA cleavage at 20 uM by agarose gel electrophoresis in absence of irradiation; format: nucleic-acid assay; settings: Bos taurus; procedure, shortened: as §1
Candida albicans [9] = assay: Antifungal activity against 10^6 CFU/mL Candida albicans PC31 assessed as cell survival at 5 uM preincubated for 30 mins in dark followed by irradiation measured after 30 mins; format: functional
Nucleic Acid [10] = assay: Binding affinity to Candida albicans PC31 DNA assessed as genomic DNA cleavage at 5 uM preincubated for 30 mins in dark followed by irradiation measured after 30 mins by agarose gel electrophoresis; format: nucleic-acid assay
Procedure, shortened: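 PC31 cells (~10^7 CFU/mL in PBS) received 5 µM sensitizer for 30 min at 37 °C in the dark, then 30 min visible light (162 J/cm²). Genomic DNA was extracted with a commercial kit immediately after irradiation. It was run on 1% agarose in TBE (pH 8) at 2.9 V/cm for 2 h beside an irradiated control.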

Nucleic Acid [11] = assay: Binding affinity to calf thymus DNA assessed as reduction in electrophoretic DNA mobility at 20 uM after 1 to 5 hrs irradiation by agarose gel electrophoresis; format: nucleic-acid assay; settings: Bos taurus
Procedure, shortened: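 Calf thymus double-stranded DNA (1.3 × 10^-4 M, in base pairs) mixed with 20 μM sensitizer in TE buffer (10 mM Tris-HCl, 1 mM EDTA, pH 7.6). Irradiated with visible light (90 mW/cm²) at room temperature for 1, 2, 3, 4 or 5 h. Samples then run on 1% agarose gels in TBE buffer (pH 8) at 2.9 V/cm for 2 h. Controls: DNA alone, DNA with sensitizer in dark, irradiated DNA.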

Nucleic Acid [12] = assay: Binding affinity to calf thymus DNA assessed as DNA cleavage at 20 uM after 2 hrs irradiation by agarose gel electrophoresis; format: nucleic-acid assay; settings: Bos taurus; procedure, shortened: as §1

| Kapp (Nucleic Acid [2]) [×10⁵ /M] | Activity (Nucleic Acid [3]) [%] | Activity (Nucleic Acid [5]) [%] | IC50 (Candida albicans [6]) [nM] | Activity (Nucleic Acid [8]) | Activity (Nucleic Acid [10]) | Activity (Nucleic Acid [12]) [%] | SMILES | log10CFU/ml (Candida albicans [1]) | Activity (Candida albicans [4]) | Activity (Candida albicans [7]) | log10CFU/ml (Candida albicans [9]) | Activity (Nucleic Acid [11]) |
| --- | --- | --- | --- | --- | --- | --- | --- | --- | --- | --- | --- | --- |
| 6.7 | 19.7 | 50 | 160 | inactive | inactive |  | C[N+](C)(C)c1ccc(-c2c3nc(c(-c4ccc([N+](C)(C)C)cc4)c4ccc([nH]4)c(-c4ccc([N+](C)(C)C)cc4)c4nc(c(-c5ccc(C(F)(F)F)cc5)c5ccc2[nH]5)C=C4)C=C3)cc1 | 3.5 | Active | inactive | 5 |  |
| 7.5 | 59.3 |  | 230 |  | inactive | > 90 | C[N+](C)(C)c1ccc(-c2c3nc(c(-c4ccc([N+](C)(C)C)cc4)c4ccc([nH]4)c(-c4ccc([N+](C)(C)C)cc4)c4nc(c(-c5ccc([N+](C)(C)C)cc5)c5ccc2[nH]5)C=C4)C=C3)cc1 | 3.5 | Active | inactive | 5 |  |

| SMILES | Kapp (Nucleic Acid [2]) [×10⁵ /M] | Activity (Nucleic Acid [3]) [%] | Activity (Nucleic Acid [5]) [%] | IC50 (Candida albicans [6]) [nM] | Activity (Nucleic Acid [8]) | Activity (Nucleic Acid [10]) | Activity (Nucleic Acid [12]) [%] | log10CFU/ml (Candida albicans [1]) | Activity (Candida albicans [4]) | Activity (Candida albicans [7]) | log10CFU/ml (Candida albicans [9]) | Activity (Nucleic Acid [11]) |
| --- | --- | --- | --- | --- | --- | --- | --- | --- | --- | --- | --- | --- |
| C[n+]1ccc(-c2c3nc(c(-c4cc[n+](C)cc4)c4ccc([nH]4)c(-c4cc[n+](C)cc4)c4ccc([nH]4)c(-c4cc[n+](C)cc4)c4nc2C=C4)C=C3)cc1 [TMPYP4] | 4.4 |  |  | 410 |  | inactive |  | 3.5 | Active | inactive | 5 | Active |
